Assays:
[1] = target: T1, Dual specificity mitogen-activated protein kinase kinase 3 (Homo sapiens) (UniProt P46734); test: Inhibition of MEK3 at 1 uM
T1 sequence (whole entry): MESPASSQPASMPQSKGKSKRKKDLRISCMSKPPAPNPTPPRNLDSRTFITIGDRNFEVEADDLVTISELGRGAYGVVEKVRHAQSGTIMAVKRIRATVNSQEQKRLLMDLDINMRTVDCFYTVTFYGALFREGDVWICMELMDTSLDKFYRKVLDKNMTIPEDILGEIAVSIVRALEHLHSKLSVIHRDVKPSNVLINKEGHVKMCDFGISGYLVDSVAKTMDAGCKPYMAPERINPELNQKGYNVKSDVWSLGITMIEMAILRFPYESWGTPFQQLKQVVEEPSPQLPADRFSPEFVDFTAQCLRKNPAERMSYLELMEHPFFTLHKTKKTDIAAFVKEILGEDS

[2] = target: Myosin light chain kinase, smooth muscle (Homo sapiens) (UniProt Q15746); test: Inhibition of MYLK at 1 uM
[3] = target: Serine/threonine-protein kinase PAK 6 (Homo sapiens) (UniProt Q9NQU5); test: Inhibition of PAK6 at 1 uM
[4] = target: Serine/threonine-protein kinase SIK3 (Homo sapiens) (UniProt Q9Y2K2); test: Inhibition of QSK at 1 uM
[5] = target: T2, Tyrosine-protein kinase ZAP-70 (Homo sapiens) (UniProt P43403); test: Inhibition of ZAP70 at 1 uM
T2 sequence (whole entry): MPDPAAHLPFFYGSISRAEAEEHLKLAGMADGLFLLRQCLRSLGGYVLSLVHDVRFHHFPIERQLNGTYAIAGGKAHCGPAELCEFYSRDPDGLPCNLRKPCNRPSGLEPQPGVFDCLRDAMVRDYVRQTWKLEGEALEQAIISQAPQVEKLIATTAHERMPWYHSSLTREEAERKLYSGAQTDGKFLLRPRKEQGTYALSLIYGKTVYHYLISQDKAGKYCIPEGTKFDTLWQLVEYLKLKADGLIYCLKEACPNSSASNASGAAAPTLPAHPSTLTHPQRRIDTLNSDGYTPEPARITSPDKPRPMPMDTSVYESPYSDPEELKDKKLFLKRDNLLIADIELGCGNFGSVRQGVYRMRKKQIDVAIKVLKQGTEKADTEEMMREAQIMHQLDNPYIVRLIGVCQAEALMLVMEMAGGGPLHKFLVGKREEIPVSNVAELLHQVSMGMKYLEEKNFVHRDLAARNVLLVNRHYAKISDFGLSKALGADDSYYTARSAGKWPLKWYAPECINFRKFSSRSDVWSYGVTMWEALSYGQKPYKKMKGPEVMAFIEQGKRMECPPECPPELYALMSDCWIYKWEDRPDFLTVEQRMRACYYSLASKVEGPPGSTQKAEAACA

[6] = tested on: Tyrosine-protein kinase ABL1 (Homo sapiens), P00519 [Y253F]; test: Inhibition of ABL1 Y253F mutant at 1 uM
Method in brief: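 Ambit KINOMEscan screen at a single concentration across a 250–400 kinase panel, recorded as percent inhibition. Selectivity was expressed as S(90), the fraction of kinases inhibited >90%.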

[7] = target: T3, Megakaryocyte-associated tyrosine-protein kinase (Homo sapiens) (UniProt P42679); test: Inhibition of CTK at 1 uM
T3 sequence (whole entry): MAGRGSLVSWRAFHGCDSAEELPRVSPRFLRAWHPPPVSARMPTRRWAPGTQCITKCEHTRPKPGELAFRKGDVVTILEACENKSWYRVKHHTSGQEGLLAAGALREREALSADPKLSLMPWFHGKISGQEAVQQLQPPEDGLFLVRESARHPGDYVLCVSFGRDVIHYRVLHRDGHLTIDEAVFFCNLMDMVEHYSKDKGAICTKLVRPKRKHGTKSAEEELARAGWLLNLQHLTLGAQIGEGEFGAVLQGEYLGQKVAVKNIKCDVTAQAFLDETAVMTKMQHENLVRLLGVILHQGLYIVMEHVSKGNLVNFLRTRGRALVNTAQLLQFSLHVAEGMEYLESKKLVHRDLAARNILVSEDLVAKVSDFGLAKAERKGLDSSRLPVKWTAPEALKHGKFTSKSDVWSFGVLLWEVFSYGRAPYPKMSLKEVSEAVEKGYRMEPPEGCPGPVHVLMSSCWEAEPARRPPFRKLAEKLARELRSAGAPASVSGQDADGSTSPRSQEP

[8] = target: T4, Ephrin type-B receptor 6 (Homo sapiens) (UniProt O15197); test: Inhibition of EPHB6 at 1 uM
T4 sequence (whole entry): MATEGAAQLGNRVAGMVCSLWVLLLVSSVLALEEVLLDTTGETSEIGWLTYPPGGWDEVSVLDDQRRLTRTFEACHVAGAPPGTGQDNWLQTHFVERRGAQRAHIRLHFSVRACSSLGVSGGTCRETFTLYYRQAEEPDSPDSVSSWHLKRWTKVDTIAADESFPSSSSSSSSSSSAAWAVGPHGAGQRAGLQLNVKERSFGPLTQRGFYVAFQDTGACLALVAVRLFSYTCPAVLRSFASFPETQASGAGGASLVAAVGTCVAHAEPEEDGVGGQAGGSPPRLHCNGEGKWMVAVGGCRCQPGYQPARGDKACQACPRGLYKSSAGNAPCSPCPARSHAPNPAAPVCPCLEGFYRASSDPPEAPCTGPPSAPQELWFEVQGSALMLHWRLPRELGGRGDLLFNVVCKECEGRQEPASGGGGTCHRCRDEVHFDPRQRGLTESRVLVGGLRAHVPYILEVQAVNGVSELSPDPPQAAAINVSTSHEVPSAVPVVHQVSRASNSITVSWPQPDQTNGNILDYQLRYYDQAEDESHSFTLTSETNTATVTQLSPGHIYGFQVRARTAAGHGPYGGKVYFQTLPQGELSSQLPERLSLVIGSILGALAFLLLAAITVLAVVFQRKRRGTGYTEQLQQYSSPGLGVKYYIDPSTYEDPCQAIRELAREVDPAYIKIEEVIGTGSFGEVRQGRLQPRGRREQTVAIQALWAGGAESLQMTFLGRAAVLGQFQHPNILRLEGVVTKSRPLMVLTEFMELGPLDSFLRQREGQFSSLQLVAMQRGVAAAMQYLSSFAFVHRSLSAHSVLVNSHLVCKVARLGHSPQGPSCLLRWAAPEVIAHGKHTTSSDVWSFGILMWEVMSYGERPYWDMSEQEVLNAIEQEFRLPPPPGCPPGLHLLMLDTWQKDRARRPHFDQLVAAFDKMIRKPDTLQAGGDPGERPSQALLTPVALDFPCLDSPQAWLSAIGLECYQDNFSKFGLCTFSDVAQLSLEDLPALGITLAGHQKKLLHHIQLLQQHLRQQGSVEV

Serine/threonine-protein kinase PAK 6 (Homo sapiens), sequence (Q9NQU5 whole entry, looked up): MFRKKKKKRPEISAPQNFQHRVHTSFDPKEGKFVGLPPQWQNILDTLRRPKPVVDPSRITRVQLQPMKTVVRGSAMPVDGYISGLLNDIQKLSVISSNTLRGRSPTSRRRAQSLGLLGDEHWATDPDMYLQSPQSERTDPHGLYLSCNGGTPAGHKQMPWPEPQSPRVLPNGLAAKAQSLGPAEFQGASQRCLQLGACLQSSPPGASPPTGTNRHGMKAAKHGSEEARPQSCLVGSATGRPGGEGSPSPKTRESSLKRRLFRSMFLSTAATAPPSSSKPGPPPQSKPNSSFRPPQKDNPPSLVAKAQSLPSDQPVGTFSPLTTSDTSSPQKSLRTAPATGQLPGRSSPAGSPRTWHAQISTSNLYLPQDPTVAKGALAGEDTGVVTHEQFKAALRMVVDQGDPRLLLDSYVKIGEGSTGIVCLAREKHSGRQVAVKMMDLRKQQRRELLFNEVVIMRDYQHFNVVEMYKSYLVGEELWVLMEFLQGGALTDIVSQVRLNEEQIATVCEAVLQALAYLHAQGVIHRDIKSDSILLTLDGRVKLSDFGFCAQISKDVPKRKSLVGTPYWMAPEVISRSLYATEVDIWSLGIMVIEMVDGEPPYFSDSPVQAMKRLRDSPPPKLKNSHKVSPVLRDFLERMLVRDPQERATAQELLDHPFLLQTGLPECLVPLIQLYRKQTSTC
Serine/threonine-protein kinase SIK3 (Homo sapiens), sequence (Q9Y2K2 whole entry, looked up): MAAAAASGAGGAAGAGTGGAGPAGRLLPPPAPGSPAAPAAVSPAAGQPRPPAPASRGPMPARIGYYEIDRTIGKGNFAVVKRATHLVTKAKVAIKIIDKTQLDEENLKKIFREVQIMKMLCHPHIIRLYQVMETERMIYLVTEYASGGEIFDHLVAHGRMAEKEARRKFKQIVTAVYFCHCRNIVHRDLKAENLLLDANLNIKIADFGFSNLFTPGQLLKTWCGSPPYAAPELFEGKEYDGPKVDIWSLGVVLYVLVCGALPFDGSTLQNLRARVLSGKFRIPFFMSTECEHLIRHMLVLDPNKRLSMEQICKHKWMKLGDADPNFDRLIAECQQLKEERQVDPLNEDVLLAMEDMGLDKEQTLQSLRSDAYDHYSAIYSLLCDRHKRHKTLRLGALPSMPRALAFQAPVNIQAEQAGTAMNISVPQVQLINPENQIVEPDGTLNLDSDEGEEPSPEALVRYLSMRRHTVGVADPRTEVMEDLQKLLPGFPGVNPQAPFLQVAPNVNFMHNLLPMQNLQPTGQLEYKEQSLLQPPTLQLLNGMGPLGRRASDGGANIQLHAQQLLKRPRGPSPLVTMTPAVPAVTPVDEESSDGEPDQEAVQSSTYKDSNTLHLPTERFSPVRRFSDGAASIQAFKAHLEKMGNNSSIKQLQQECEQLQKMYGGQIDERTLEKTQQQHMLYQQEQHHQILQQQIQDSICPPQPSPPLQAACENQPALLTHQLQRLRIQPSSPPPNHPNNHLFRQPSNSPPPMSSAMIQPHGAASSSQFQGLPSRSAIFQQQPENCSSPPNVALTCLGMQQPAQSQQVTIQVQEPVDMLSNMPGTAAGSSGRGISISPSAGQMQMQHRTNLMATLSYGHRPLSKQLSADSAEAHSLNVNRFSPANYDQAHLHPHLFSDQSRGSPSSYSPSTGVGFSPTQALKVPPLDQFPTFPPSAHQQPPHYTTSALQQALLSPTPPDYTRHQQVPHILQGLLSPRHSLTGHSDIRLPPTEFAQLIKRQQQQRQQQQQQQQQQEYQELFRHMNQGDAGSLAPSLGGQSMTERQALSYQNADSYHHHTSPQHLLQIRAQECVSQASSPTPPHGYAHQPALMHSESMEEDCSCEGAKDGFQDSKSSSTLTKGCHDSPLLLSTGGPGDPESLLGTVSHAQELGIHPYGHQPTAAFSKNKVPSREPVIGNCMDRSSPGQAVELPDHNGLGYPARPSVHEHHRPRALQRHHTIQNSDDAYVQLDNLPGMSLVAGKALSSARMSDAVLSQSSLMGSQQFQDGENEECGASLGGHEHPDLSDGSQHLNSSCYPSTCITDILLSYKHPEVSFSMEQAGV
Myosin light chain kinase, smooth muscle (Homo sapiens), sequence (Q15746 whole entry): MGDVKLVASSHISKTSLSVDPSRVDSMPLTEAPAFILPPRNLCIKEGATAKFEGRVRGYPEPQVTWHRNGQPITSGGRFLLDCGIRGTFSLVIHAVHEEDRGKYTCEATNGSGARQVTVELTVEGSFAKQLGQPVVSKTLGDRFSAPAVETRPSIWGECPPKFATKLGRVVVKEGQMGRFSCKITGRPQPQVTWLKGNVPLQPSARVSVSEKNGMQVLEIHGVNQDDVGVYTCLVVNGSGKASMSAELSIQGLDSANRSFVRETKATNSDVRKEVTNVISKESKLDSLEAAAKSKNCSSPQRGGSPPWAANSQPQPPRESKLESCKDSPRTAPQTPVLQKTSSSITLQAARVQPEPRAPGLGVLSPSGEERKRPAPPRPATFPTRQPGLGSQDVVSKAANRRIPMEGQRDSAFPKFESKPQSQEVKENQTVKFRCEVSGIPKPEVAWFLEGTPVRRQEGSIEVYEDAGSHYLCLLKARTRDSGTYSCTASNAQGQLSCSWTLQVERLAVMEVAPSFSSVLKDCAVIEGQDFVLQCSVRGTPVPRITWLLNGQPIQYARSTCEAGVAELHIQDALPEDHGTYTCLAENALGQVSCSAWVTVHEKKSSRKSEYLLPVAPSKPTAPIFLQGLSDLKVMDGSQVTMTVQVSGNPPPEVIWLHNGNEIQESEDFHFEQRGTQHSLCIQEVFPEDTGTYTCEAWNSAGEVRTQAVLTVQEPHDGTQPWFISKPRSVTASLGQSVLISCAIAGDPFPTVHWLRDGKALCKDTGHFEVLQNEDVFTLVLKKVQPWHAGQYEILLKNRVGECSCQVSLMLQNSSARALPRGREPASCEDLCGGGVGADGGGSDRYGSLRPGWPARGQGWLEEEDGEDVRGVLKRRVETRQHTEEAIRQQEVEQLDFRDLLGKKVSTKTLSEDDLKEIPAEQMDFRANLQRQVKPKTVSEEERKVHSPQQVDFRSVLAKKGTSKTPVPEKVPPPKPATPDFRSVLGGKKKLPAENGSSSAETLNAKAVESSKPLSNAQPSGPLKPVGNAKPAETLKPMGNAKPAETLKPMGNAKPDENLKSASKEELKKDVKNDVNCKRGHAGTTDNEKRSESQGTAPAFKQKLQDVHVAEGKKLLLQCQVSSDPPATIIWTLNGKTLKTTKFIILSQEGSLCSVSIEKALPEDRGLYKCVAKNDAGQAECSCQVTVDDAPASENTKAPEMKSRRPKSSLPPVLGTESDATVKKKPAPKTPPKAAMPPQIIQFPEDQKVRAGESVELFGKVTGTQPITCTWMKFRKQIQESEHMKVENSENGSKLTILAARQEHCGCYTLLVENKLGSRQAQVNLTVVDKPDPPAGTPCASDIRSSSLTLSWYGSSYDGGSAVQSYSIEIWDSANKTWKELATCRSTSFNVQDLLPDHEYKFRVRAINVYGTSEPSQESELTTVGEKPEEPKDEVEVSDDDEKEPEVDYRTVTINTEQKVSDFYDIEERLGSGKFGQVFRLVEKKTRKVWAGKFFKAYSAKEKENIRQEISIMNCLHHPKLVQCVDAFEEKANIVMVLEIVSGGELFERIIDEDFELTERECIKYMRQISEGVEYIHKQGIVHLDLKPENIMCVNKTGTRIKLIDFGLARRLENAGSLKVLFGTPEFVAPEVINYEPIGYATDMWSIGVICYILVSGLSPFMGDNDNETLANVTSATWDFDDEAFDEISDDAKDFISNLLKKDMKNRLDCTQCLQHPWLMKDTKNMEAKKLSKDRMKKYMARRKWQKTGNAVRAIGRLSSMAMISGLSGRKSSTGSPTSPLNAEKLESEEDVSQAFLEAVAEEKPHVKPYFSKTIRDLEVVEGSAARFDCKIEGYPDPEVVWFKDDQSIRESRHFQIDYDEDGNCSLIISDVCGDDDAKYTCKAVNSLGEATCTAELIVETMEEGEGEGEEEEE

Compound | inhibition [1] [%] | inhibition [2] [%] | inhibition [3] [%] | inhibition [4] [%] | inhibition [5] [%] | inhibition [6] [%] | inhibition [7] [%] | inhibition [8] [%]
CN1CCN(c2ccc(-c3cnc4c(c3)N(Cc3cc(F)ccc3F)CCN4)cn2)CC1 | < 50 | < 50 | < 50 | < 50 | < 50 | < 50 | < 50 | 68
O=C(c1ccc(-c2cnc3c(c2)N(Cc2cc(Cl)ccc2C(F)(F)F)CCN3)cc1)N1CCC(N2CCCC2)CC1 | – | – | < 50 | – | < 50 | < 50 | < 50 | –
O=C(c1ccc(-c2cnc3c(c2)N(Cc2cc(Cl)ccc2C(F)(F)F)CCN3)cc1)N1CCCCC1 | – | – | < 50 | – | < 50 | < 50 | < 50 | –
CN1CCN(c2ccc(-c3cnc4c(c3)N(Cc3c(F)ccc(F)c3Cl)CCN4)cn2)CC1 | < 50 | < 50 | < 50 | < 50 | < 50 | 82 | < 50 | 95
COC1CCN(C(=O)c2ccc(-c3cnc4c(c3)N(Cc3cc(Cl)ccc3C(F)(F)F)CCN4)cc2)CC1 | – | – | < 50 | – | < 50 | < 50 | < 50 | –
O=C(O)c1ccc(-c2cnc3c(c2)N(Cc2cc(Cl)ccc2C(F)(F)F)CCN3)cc1 | – | – | < 50 | – | < 50 | – | – | –
CC(=O)N1CCN(c2cc(-c3cnc4c(c3)N(Cc3cc(Cl)ccc3C(F)(F)F)CCN4)ccn2)CC1 | < 50 | < 50 | < 50 | < 50 | < 50 | < 50 | < 50 | 92
FC(F)(F)c1ccc(Cl)cc1CN1CCNc2ncc(-c3ccnc(N4CCNCC4)c3)cc21 | < 50 | < 50 | < 50 | < 50 | < 50 | < 50 | < 50 | 97
CN1CCN(c2ccc(-c3cnc4c(c3)N(Cc3cc(Cl)ccc3C(F)(F)F)CCN4)cn2)CC1 | < 50 | < 50 | < 50 | < 50 | < 50 | < 50 | < 50 | 89
CN1CCN(c2ccc(-c3cnc4c(c3)N(Cc3cc(Cl)ccc3Cl)CCN4)cn2)CC1 | < 50 | < 50 | < 50 | < 50 | < 50 | < 50 | < 50 | 76

Reference: ChEMBL document CHEMBL1165965, “Synthesis and structure-activity relationships of 1,2,3,4-tetrahydropyrido[2,3-b]pyrazines as potent and selective inhibitors of the anaplastic lymphoma kinase” (Bioorg Med Chem, 2010)
